Results as given in ChEMBL document CHEMBL1121890, “Synthesis and antimetastatic properties of steroeoisomeric trycylic bis(dioxopiperazine) analogues in a B16 melanoma model” (1981).
Values joined by “and” are separate entries in the source; they are usually repeats but may differ in a detail not shown here. Identical values can stand only once.

Legend:
Assay type in all cases: functional, Mus musculus
[1] = system: B16-F10; assay: Effect of 100 uM on B16-F10 melanoma cells (experiment 2)
Summary of the method: (§1)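 B16-F10 cells, cultured in vitro for no more than 10 passages, were exposed for 24 h to drug made up as a 1000 μM Me₂SO stock and diluted in medium. Controls were Me₂SO or saline. Cells were scraped, washed and set at 5 × 10⁵/mL in Hanks BSS, and 0.2 mL was given iv by tail vein to male C57Bl/6J mice aged 6–8 weeks. Black lung nodules were counted at 14 days, mean ± SD, ANOVA/Newman–Keuls.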

[2] = system: B16-F10; assay: Effect of 20 uM on B16-F10 melanoma cells (experiment 2); summary of the method: as §1
[3] = system: B16-F10; assay: Effect of 2 uM on B16-F10 melanoma cells (experiment 2); summary of the method: as §1
[4] = system: B16-F10; assay: Effect of 100 uM on B16-F10 melanoma cells (experiment 1); summary of the method: as §1
[5] = system: B16-F10; assay: Effect of 2 uM on B16-F10 melanoma cells (experiment 1); summary of the method: as §1
[6] = system: B16-F10; assay: Effect of 20 uM on B16-F10 melanoma cells (experiment 1); summary of the method: as §1

O=C1CN2CCN3CC(=O)NC(=O)[C@H]3C2C(=O)N1 (some centres not stated)
Mean no. of lung colonies [1]: 118.9 | Mean no. of lung colonies [2]: 96.1 | Mean no. of lung colonies [3]: 52.1

O=C1CN2CCN3CC(=O)NC(=O)[C@@H]3C2C(=O)N1 (some centres not stated)
Mean no. of lung colonies [4]: 65.7 | Mean no. of lung colonies [5]: 29.1 | Mean no. of lung colonies [6]: 23.3 | Mean no. of lung colonies [2]: 50.1 and 50.2 | Mean no. of lung colonies [3]: 39.1

CCOC(=O)CN1CCN(CC(=O)OCC)[C@H]2C(=O)NC(=O)[C@H]21
Mean no. of lung colonies [4]: 142.5 | Mean no. of lung colonies [5]: 159.7 | Mean no. of lung colonies [6]: 160.7

CCOC(=O)COC(=O)[C@H]1[C@@H](C(N)=O)N(CC(=O)OCC)CCN1CC(=O)OCC
Mean no. of lung colonies [4]: 37.1 | Mean no. of lung colonies [5]: 33.2 | Mean no. of lung colonies [6]: 43.4

COC(=O)CN1CCN2CC(=O)NC(=O)[C@@H]2[C@@H]1C(N)=O
Mean no. of lung colonies [1]: 56.7 | Mean no. of lung colonies [2]: 101.3 | Mean no. of lung colonies [3]: 86.2
